Measurements from ChEMBL document CHEMBL2331522, “Dibenzocyclooctadiene lignans and norlignans from fruits of Schisandra wilsoniana” (J Nat Prod, 2013).
In brackets after ≈: the same amount, converted by molar mass.

Legend:
[1] = Therapeutic index, ratio of CC50 for human C8166 cells to EC50 for HIV1; assay type: cell-based; conditions: read-out: Ratio CC50/EC50
[2] = test system: Human immunodeficiency virus 1; assay: Antiviral activity against HIV1 assessed as reduction in virus-induced cytopathogenicity; assay type: functional, organism-based
Procedure, shortened: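 Test compounds were added to C8166 cells infected with HIV-1 and scored for protection from virus-induced cytopathic effect. The concentration giving 50% protection is reported as EC50.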

[3] = Cytotoxicity against human C8166 cells by MTT assay; assay type: cell-based

Compound `COc1cc2c(c(O)c1OC)-c1c(cc3c(c1OC)OCO3)[C@H](OC)[C@@H](C)[C@@H](C)C2` [MARLIGNAN R] has a selectivity ratio [1] of 9.48, an EC50 [2] of 3.87 µg/mL (≈ 9.29 µM) and a CC50 [3] of 36.7 µg/mL (≈ 88.1 µM).

In the case of `COc1ccc(C(c2ccc(OC)c(O)c2)[C@H](C(=O)O)C(CO)CO)cc1O` [MARLPHENOL E], the selectivity ratio [1] is reported as 21.2, the EC50 [2] is reported as 3.47 µg/mL (≈ 8.84 µM) and the CC50 [3] is reported as 73.5 µg/mL (≈ 187 µM).

`COc1c2c(cc3c1-c1c(cc4c(c1O)OCO4)C[C@H](C)[C@H](C)[C@H]3OC)OCO2` [MARLIGNAN P] showed a selectivity ratio [1] of 23.5, an EC50 [2] of 3.18 µg/mL (≈ 7.94 µM) and a CC50 [3] of 74.6 µg/mL (≈ 186 µM).

In the case of `COc1cc(C(O)C(C(=O)O)C(CO)CO)cc(O)c1OC` (stereo unspecified) [MARPHENOL D], the selectivity ratio [1] is reported as 29.1, the EC50 [2] is reported as 3.22 µg/mL (≈ 10.2 µM) and the CC50 [3] is reported as 93.8 µg/mL (≈ 297 µM).

In the case of `COc1cc2c(c(OC)c1OC)-c1c(cc3c(c1O)OCO3)[C@H](OC)[C@@H](C)[C@@H](C)C2` [MARLIGNAN S], the selectivity ratio [1] is reported as 10.3, the EC50 [2] is reported as 4.14 µg/mL (≈ 9.94 µM) and the CC50 [3] is reported as 42.8 µg/mL (≈ 103 µM).

For `COc1c(O)cc2c(c1OC)-c1c(cc3c(c1OC)OCO3)C[C@H](C)[C@H](C)[C@H]2O` [MARLIGNAN O], the selectivity ratio [1] was 12.1, the EC50 [2] was 5.84 µg/mL (≈ 14.5 µM) and the CC50 [3] was 70.6 µg/mL (≈ 175 µM).

With `Cc1cn([C@H]2C[C@H](N=[N+]=[N-])[C@@H](CO)O2)c(=O)[nH]c1=O` [ZIDOVUDINE] the selectivity ratio [1] was > 46500, the EC50 [2] was 0.0043 µg/mL (≈ 0.0161 µM) and the CC50 [3] was > 200 µg/mL.

`COc1ccc([C@@H](c2ccc3c(c2)OCO3)[C@H](C(=O)O)C(CO)CO)cc1O` [MARLPHENOL F] showed a selectivity ratio [1] of 27.6, an EC50 [2] of 2.97 µg/mL (≈ 7.61 µM) and a CC50 [3] of 82.1 µg/mL (≈ 210 µM).

Work on `COc1cc(C(O)C(C(=O)O)C(CO)CO)ccc1O` (stereo unspecified) [MARPHENOL C] yielded a selectivity ratio [1] of 26.9, an EC50 [2] of 3.14 µg/mL (≈ 11 µM) and a CC50 [3] of 84.5 µg/mL (≈ 295 µM).

`COc1c2c(cc3c1-c1c(cc4c(c1O)OCO4)[C@H](OC)[C@@H](C)[C@@H](C)C3)OCO2` [MARLIGNAN Q] showed a selectivity ratio [1] of 5.33, an EC50 [2] of 4.22 µg/mL (≈ 10.5 µM) and a CC50 [3] of 22.5 µg/mL (≈ 56.2 µM).

With `COc1cc2c(c(OC)c1O)-c1c(cc(OC)c(OC)c1OC)C[C@H](C)[C@H](C)[C@H]2O` [MARLIGNAN M] the selectivity ratio [1] was 9.39, the EC50 [2] was 3.42 µg/mL (≈ 8.17 µM) and the CC50 [3] was 32.1 µg/mL (≈ 76.7 µM).

`COc1cc2c(c(O)c1OC)-c1c(cc(OC)c(OC)c1O)[C@H](O)[C@@H](C)[C@@H](C)C2` [MARLIGNAN N] showed a selectivity ratio [1] of 7.67, an EC50 [2] of 6.18 µg/mL (≈ 15.3 µM) and a CC50 [3] of 47.4 µg/mL (≈ 117 µM).
